IDE act = activators of human insulin-degrading enzyme in cells; HEK cells, FAbeta-B cleavage, fluorescence polarization; 0% vehicle, 100% cell-free pure enzyme wells; actives 0.073% (n = 340,000); activation, % at 5.96 µM;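 active = activation above the mean of all tested compounds plus 3 SD, set per screening campaign, cut at about 17% in these data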
Target sequence (P14735 whole entry, looked up): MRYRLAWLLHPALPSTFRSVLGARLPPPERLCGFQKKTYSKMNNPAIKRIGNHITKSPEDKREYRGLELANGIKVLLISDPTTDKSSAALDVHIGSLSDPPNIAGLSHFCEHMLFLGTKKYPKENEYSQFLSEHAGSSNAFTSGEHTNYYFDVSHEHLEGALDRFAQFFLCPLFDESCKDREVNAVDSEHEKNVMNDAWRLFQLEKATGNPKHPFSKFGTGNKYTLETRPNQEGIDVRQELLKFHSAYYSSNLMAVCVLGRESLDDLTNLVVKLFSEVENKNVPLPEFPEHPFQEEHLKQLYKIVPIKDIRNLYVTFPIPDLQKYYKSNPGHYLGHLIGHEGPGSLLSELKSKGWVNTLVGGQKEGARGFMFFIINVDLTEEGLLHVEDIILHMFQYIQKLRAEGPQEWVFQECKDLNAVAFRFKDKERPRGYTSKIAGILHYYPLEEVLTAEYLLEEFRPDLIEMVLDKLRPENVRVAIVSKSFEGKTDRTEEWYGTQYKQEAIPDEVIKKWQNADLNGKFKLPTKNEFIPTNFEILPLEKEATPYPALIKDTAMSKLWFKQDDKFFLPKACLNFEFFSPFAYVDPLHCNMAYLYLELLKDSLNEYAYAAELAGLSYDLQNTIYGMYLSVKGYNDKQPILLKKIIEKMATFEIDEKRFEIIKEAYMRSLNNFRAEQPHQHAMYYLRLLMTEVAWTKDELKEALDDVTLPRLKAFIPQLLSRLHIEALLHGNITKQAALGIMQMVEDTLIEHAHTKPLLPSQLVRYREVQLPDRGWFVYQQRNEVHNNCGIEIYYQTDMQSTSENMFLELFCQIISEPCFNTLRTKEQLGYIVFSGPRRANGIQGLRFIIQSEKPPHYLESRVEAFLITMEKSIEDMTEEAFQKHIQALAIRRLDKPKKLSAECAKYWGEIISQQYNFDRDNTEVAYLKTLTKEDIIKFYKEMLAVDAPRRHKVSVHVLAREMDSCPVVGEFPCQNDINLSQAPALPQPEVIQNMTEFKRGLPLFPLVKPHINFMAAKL
IDE inh = inhibits human insulin-degrading enzyme in HEK cells. P14735. FAbetaB cleavage, fluorescence polarization. inhibition, % at 5.59 µM. actives 0.41% (n = 320,000). AID 434962;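 active = percent inhibition above the average of all tested compounds plus 3 SD, set per screening campaign, cut at about 16% in these data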;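 note: IDE supplied by intact live HEK cells; FP after avidin binding of uncleaved biotin substrate so inhibition keeps polarization high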
Rpn11 block = blocks the human proteasome subunit Rpn11; calls only at 20 µM; O00487; human 26S proteasome, Ub4-pepOG fluorescence polarization; 20S core pre-blocked with epoxomicin; actives 0.59% (n = 360,000); AID 588493;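 active = inhibition at 20 µM, scaled to each plate's controls, above about 33%, limit read from the data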
HNF4A DNA FP = change in binding of human HNF4 alpha to DNA | P41235 | HNF4a-FITC DNA binding, fluorescence polarization, 1 h | activity change, % at 10 µM | actives 0.3% (n = 360,000) | AID 1224865; in the data active = activity change above about 30%, passing the limit was not always enough
CSN inh = inhibitors of human CSN-mediated cullin deneddylation; Purified CSN, SCF-Nedd8-OG deneddylation, fluorescence polarization; inhibition, % at 12.5 µM; actives 0.38% (n = 360,000); AID 651999;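 active = pattern-corrected inhibition above about 35%, with an unprinted fluorescence ratio check between 0.5 and 1.5, limit read from the data, passing the limit was not always enough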
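assay system = purified human Csn5 enzyme expressed in HEK293T cells | amount = 0.24 nM enzyme | buffer or medium = Tris/NaCl/DTT buffer, pH 7.5 | reagent = 10 nM SCFSkp2-Nedd8OG | compound = one concentration, 12.5 µM, 0.25% DMSO | times = 90 min reaction at room temperature | signal = FP | read-out basis = % inhibition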
TPT1 inhibitor = inhibitors of Candida albicans tRNA 2'-phosphotransferase TPT1 | inhibition, % at 5 µM | actives 0.81% (n = 300,000) | recombinant caTPT1, FP RNA substrate dephosphorylation;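 active = inhibition above the mean of all tested compounds plus 3 SD, set per screening campaign, cut at about 24% in these data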
Each line names hits and unclear results; the compound was inactive in the other large screens; ! = a repeat was not active. The list is not random: actives were taken first. Their share in the collection is about 1.7%.

CCOC(=O)C1CCN(c2nc3ccccc3nc2C(C#N)C(=O)OC(C)C)CC1 (configuration not stated)	CSN inh 45.1 (not shown: Rpn11 block)
O=C(Nc1ccc(N2CCOCC2)cc1N1CCOCC1)c1ccc([N+](=O)[O-])cc1	CSN inh 74
CC1(C)Cc2cccc(OCC(=O)Nc3ccccc3C(F)(F)F)c2O1	HNF4A DNA FP 40
O=C(Cc1ccccc1F)Nc1nc(-c2ccc(F)cc2)cs1	none
COc1ccc(Br)cc1/C=N/N1C(=O)CSC1=S	none
Cc1ccc(O)c(-c2cc(C(=O)Nc3ccc(S(=O)(=O)N4CC(C)OC(C)C4)cc3)[nH]n2)c1 (configuration not stated)	none
C=CCn1c(NC(=O)c2ccccc2Cl)c(C#N)c2nc3ccccc3nc21	HNF4A DNA FP 64.1, CSN inh 56.8
COc1ccc(CC(=O)N2CCc3cc(OC)c(OC)cc3C2)cc1	none
Cc1cc(C(=O)CCC(=O)N(C)CC(=O)Nc2c(Cl)cccc2Cl)c(C)s1	CSN inh 90.4
Cc1[nH]c2ccccc2c1/C=C/c1cc[n+](C)cc1	none (not shown: IDE inh, Rpn11 block, TPT1 inhibitor)
COc1cccc(-c2nc3nc(C)cc(C)n3c2Nc2c(C)cccc2C)c1	HNF4A DNA FP 53.3 (no result: IDE act, IDE inh, Rpn11 block, TPT1 inhibitor)
CCC(CC)c1nnc(NC(=O)c2cc([N+](=O)[O-])ccc2N2CCCCC2)s1	CSN inh 47.2
COc1ccc(-c2cc(=O)oc3c(C)c(OCC(=O)Nc4cccnc4)ccc23)cc1	CSN inh 89.6
Cc1cc(C)cc(N=C2NC(=O)/C(=C/c3cccs3)S2)c1	none
CCOc1cc(/C=N/NC(=O)c2nnn(-c3nonc3N)c2C)ccc1OCc1ccc(C)cc1	CSN inh 40.8 (no result: IDE act, IDE inh, TPT1 inhibitor)
CCOC(=O)c1c(-c2ccc(C)cc2)csc1/N=C/N(C)C	none
O=C(NCCCO)/C(=C/c1ccc(-c2cccc([N+](=O)[O-])c2)o1)NC(=O)c1ccccc1	none
Cc1cccc(-n2nc3c(c2NC(=O)c2ccco2)CSC3)c1C	CSN inh 36.4
O=c1oc2ccccc2n1CCn1c2ccccc2c2nc3ccccc3nc21	CSN inh 52.3
COc1ccc2c(c1)c1nc3ccccc3nc1n2CCn1c(=O)oc2ccccc21	none
COc1ccc(/C=N/n2cnc3c([nH]c4ccc(F)cc43)c2=O)cc1CN1CCCC1	CSN inh 85
CNS(=O)(=O)c1cccc(C(=O)OCC(=O)c2ccc3[nH]c(=O)[nH]c3c2)c1	CSN inh 54 (no result: TPT1 inhibitor)
C#CCOCCOCCOCCNc1nc(N2CCN(C(=O)Cn3cc(CCCCN)nn3)CC2)nc(N2CCN(C(=O)Cn3cc(CC(C)O)nn3)CC2)n1 (configuration not stated)	none
O=C(NCc1ccccc1)C(=O)NCC1OCCN1S(=O)(=O)c1ccc([N+](=O)[O-])cc1 (configuration not stated)	HNF4A DNA FP 32.1
COC(=O)c1ccc(Nc2cc(C)nc(-c3ccccc3O)n2)cc1	HNF4A DNA FP 37.2
CSc1nnnn1CCn1nnnc1SC	CSN inh 51
Cc1nc2cc3c(cc2c(C)c1C(=O)OC(C)C)OCO3	none
CCOc1ccc(C(C)C)cc1S(=O)(=O)n1ccnc1C	CSN inh 73.1
CC(C)N(CC(N)=O)C(=O)c1sc2cc(F)ccc2c1Cl	none
Cc1cc(/C=C(\C#N)c2nc3ccccc3[nH]2)c(C)n1C	none
CCCOc1ccc(-c2c(C(=O)N/N=C(\C)c3cccnc3)nnn2-c2nonc2N)cc1	none
O=c1[nH]c2ccccc2nc1/C=C/c1ccccc1	none
C(=Cc1c[nH]c2ccccc12)c1ccc2ccccc2n1	HNF4A DNA FP 37 (no result: IDE inh, TPT1 inhibitor)
CN1CCC(=NNC(=O)C(=O)Nc2cccc(Br)c2)CC1	HNF4A DNA FP 31.2
O=C(CSc1nc(-c2ccc(F)cc2)nc2c1Cc1ccccc1O2)Nc1ccc(C(=O)O)cc1	Rpn11 block active (no result: IDE inh, TPT1 inhibitor)
CCOc1cc(C#N)c(NC(=O)Cn2nnc3ccccc32)cc1OCC	HNF4A DNA FP 34.3
C=CCNc1ncnc2c1[nH]c1ccccc12	none
Cc1cc(C)c2c(N)c(C(=O)Nc3nccs3)sc2n1	none
CC(C)OC(=O)c1nn2c(C(F)(F)F)cc(-c3ccco3)nc2c1Cl	HNF4A DNA FP 64.9 (not shown: Rpn11 block)
CN1CCC(=NNC(=O)C(=O)Nc2ccc(F)cc2)CC1	none
CCCSc1nc2c(cnn2-c2ccc(F)cc2)c(=O)[nH]1	none
CC(=O)Nc1ccc(NC(=O)C(C)OC(=O)CN(C)S(=O)(=O)c2ccc(Cl)cc2)cc1 (configuration not stated)	none
Cc1ccc(C(=O)NCC(=O)OCCCn2c(=O)[nH]c3ccccc32)cc1	none
CC(=O)c1cccc(NC(=O)/C(=C/c2ccncc2)NC(=O)c2ccccc2)c1	none
Cc1ccc(NCCN(C)C)c2c(=O)c3cc(O)ccc3sc12	HNF4A DNA FP 52.2 (no result: IDE inh, TPT1 inhibitor)
C/C(=N\NS(=O)(=O)c1ccc([N+](=O)[O-])cc1)c1ccc2c(c1)OCO2	none (no result: IDE inh, TPT1 inhibitor)
Cc1cc(C)nc(Sc2ccc(/C=C(\C#N)C(=O)Nc3ccccc3)o2)n1	HNF4A DNA FP 71.3
Cc1cnc(C(=O)OCC(=O)Nc2cccc(S(=O)(=O)N3CCOCC3)c2)cn1	none (no result: TPT1 inhibitor)
C#CCOCCOCCOCCNc1nc(N2CCN(C(=O)CCCCCCCCCCNC(=O)Cn3cc(C[C@@H](C)O)nn3)CC2)nc(N2CCN(C(=O)CCCCCCCCCCNC(=O)[C@@H]([C@H](C)O)n3cc(C)nn3)CC2)n1	none
O=C(CSc1nnc(-c2cccnc2)n1Cc1ccco1)c1ccc2ccccc2c1	none
CCOC(=O)c1sc2nc(-c3ccccc3)ccc2c1N	none
Cc1ccnc(NS(=O)(=O)c2ccc(NC(=O)Cc3c(F)cccc3Cl)cc2)n1	HNF4A DNA FP 48.3
Cc1cc(C)n(Cc2ccc(C(=O)Nc3ccc(Br)cc3C)o2)n1	none
NNc1nc(C(F)(F)F)nc2ccccc12	none
O=c1c2ccccc2nc(/C=C/c2ccc([N+](=O)[O-])o2)n1CCCO	HNF4A DNA FP 73.7 (not shown: Rpn11 block)

Screening data deposited in PubChem by several laboratories.
